Measured values from ChEMBL document CHEMBL1143592, “N-terminal sugar conjugation and C-terminal Thr-for-Thr(ol) exchange in radioiodinated Tyr3-octreotide: effect on cellular ligand trafficking in vitro and tumor accumulation in vivo” (J Med Chem, 2005).

How the values were obtained:
[1] = molecular target: T1, Somatostatin receptor type 2 (Homo sapiens, UniProt P30874); experiment: Relative effective concentration against human somatostatin receptor type 2 expressed in CHO cells; (n=3); type: cell-based; conditions: cho
Method in brief: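 Dual-tracer internalization in CHO cells stably expressing N-terminally tagged hsst2 (90000–120000 cells/well, plated the day before). Acid wash at pH 5 removed surface-bound activity; nonspecific uptake was taken with 5 µM TOC; triplicates. EC50 is expressed relative to [125I]TOC.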

[2] = molecular target: T1, Somatostatin receptor type 2; experiment: In vitro inhibition of [125I][Leu8,D-Trp22,Tyr25] somatostatin 28 binding to human somatostatin receptor type 2 expressed in CCL39 cells; (n=3); type: cell-based
[3] = molecular target: Somatostatin receptor type 5 (Homo sapiens, UniProt P35346); experiment: In vitro inhibition of [125I][Leu8,D-Trp22,Tyr25] somatostatin 28 binding to human somatostatin receptor type 5 expressed in CHO-K1 cells; (n=3); type: cell-based
[4] = molecular target: Somatostatin receptor type 1 (Homo sapiens, UniProt P30872); experiment: In vitro inhibition of [125I][Leu8,D-Trp22,Tyr25] somatostatin 28 binding to human somatostatin receptor type 1 expressed in CHO-K1 cells; (n=3); type: cell-based
[5] = molecular target: Somatostatin receptor type 3 (Homo sapiens, UniProt P32745); experiment: In vitro inhibition of [125I][Leu8,D-Trp22,Tyr25] somatostatin 28 binding to human somatostatin receptor type 3 expressed in CCL39 cells; (n=3); type: cell-based
[6] = molecular target: Somatostatin receptor type 4 (Homo sapiens, UniProt P31391); experiment: In vitro inhibition of [125I][Leu8,D-Trp22,Tyr25] somatostatin 28 binding to human somatostatin receptor type 4 expressed in CCL39 cells; (n=3); type: cell-based
Method in brief: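 Membrane pellets from CCL39 cells stably expressing hsst4 were sectioned onto slides for receptor autoradiography. Full displacement of the universal somatostatin radioligand used unlabeled peptide at 0.1–1000 nM, with somatostatin 28 run in parallel at the same concentrations. Values are mean ± SD.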

[7] = molecular target: Somatostatin receptor type 2 (Rattus norvegicus) (UniProt P30680); experiment: In vivo tumor accumulation was determined in nude mice bearing rat pancreatic AR42J tumor cell expressed with somatostatin receptor type 2;60 min p.i.; (n=3-5); type: functional, organism-based; conditions: AR-42J
Method in brief: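 Female Swiss nu/nu mice, 6–8 weeks, were inoculated s.c. in the flank with (2.5–5) × 10⁶ AR42J cells in serum-free RPMI 1640 and used after 10 days (tumors 150–500 mg). About 370 kBq of radioiodinated peptide in 100 µL PBS pH 7.4 was given i.v. into the tail vein. Tumor was excised 60 min p.i. and gamma-counted; results are % ID/g.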

[8] = tested as the 123I-labelled form

Chain of Somatostatin receptor type 5 (P35346 whole entry): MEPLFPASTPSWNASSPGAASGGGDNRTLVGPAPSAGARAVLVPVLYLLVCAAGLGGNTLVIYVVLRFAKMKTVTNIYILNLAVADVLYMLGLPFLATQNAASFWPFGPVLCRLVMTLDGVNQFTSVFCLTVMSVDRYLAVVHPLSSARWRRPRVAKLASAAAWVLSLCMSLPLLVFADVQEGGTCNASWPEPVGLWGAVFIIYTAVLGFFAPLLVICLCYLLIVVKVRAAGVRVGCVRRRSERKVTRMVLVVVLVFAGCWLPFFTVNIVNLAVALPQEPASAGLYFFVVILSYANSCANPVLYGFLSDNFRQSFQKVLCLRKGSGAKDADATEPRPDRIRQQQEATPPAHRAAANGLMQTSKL
Chain of Somatostatin receptor type 1 (P30872 whole entry): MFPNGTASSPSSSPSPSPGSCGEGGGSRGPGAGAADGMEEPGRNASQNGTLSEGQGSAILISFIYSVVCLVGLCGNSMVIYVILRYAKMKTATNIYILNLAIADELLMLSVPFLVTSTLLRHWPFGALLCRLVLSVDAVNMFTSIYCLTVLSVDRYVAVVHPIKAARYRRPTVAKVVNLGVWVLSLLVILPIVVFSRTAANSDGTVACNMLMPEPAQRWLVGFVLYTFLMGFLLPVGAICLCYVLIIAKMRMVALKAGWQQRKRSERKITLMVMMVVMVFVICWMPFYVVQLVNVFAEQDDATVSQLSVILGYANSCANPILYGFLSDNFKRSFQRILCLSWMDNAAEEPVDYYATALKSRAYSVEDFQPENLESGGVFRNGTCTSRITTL
Chain of Somatostatin receptor type 2 (Rattus norvegicus) (P30680 whole entry): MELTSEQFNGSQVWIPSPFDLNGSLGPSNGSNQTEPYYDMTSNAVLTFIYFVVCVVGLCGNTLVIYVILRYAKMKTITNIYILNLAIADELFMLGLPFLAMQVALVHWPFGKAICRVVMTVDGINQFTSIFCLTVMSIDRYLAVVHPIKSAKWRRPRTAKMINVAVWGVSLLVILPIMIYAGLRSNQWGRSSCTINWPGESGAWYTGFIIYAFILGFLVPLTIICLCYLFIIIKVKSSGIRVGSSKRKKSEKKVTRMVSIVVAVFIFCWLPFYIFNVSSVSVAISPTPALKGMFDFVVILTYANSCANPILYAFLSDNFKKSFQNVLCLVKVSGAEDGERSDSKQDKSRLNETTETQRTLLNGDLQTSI
Chain of Somatostatin receptor type 4 (P31391 whole entry): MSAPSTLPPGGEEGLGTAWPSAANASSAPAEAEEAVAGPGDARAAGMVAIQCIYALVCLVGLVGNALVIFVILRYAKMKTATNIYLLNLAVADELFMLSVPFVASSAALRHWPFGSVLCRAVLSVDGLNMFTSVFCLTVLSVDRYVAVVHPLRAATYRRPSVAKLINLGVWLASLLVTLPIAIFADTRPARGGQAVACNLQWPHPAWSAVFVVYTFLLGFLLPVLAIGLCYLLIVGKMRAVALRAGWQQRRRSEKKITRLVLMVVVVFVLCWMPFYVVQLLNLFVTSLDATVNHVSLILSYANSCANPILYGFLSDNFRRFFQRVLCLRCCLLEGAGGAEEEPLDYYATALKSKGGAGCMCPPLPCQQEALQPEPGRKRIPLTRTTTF
T1 sequence (P30874 whole entry): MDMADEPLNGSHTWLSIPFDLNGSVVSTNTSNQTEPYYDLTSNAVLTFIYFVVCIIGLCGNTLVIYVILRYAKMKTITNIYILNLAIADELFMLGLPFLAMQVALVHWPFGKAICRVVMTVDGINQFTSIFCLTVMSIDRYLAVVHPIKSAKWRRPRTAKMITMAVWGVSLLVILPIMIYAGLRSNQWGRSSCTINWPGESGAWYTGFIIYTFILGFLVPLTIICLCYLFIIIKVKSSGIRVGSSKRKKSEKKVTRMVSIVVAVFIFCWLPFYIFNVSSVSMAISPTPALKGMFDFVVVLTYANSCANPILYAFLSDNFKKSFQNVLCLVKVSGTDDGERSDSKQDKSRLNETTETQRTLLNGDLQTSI
Chain of Somatostatin receptor type 3 (P32745 whole entry): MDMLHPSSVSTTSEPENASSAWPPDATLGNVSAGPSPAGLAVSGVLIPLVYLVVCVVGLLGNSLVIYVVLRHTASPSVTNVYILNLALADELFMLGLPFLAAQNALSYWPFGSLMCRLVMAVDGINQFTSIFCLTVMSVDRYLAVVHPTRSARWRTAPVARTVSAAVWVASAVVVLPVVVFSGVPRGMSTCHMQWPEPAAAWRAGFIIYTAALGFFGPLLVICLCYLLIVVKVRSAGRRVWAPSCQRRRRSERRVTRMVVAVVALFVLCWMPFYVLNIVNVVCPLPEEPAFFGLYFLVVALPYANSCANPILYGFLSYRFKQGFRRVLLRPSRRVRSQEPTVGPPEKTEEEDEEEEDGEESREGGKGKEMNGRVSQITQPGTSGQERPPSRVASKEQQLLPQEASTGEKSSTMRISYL

Compound | IC50 [2] [nM] | IC50 [3] [nM] | IC50 ([4]; cho-k1) [nM] | IC50 ([5]; ccl39) [nM] | IC50 [6] [nM] | ID/g [7, 8] [%] | also measured
C[C@@H](O)[C@H](CO)NC(=O)[C@@H]1CSSC[C@H](NC(=O)[C@@H](Cc2ccccc2)NC[C@]2(O)OC[C@H](O)[C@@H](O[C@@H]3O[C@@H](CO)[C@@H](O)[C@H](O)[C@@H]3O)[C@@H]2O)C(=O)N[C@@H](Cc2ccc(O)c([123I])c2)C(=O)N[C@H](Cc2c[nH]c3ccccc23)C(=O)N[C@@H](CCCCN)C(=O)N[C@@H]([C@@H](C)O)C(=O)N1 | – | – | – | – | – | – | EC50 [1]: 1.12 nM
C[C@@H](O)[C@H](NC(=O)[C@@H]1CSSC[C@H](NC(=O)[C@@H](Cc2ccccc2)NC[C@]2(O)OC[C@H](O)[C@@H](O[C@@H]3O[C@@H](CO)[C@@H](O)[C@H](O)[C@@H]3O)[C@@H]2O)C(=O)N[C@@H](Cc2ccc(O)c(I)c2)C(=O)N[C@H](Cc2c[nH]c3ccccc23)C(=O)N[C@@H](CCCCN)C(=O)N[C@@H]([C@@H](C)O)C(=O)N1)C(=O)O | 0.78 | 210 | > 10000 | 757 | 797 | – | –
C[C@@H](O)[C@H](NC(=O)[C@@H]1CSSC[C@H](NC(=O)[C@@H](Cc2ccccc2)NC[C@]2(O)OC[C@H](O)[C@@H](O[C@@H]3O[C@@H](CO)[C@@H](O[C@@H]4O[C@@H](CO)[C@@H](O)[C@H](O)[C@@H]4O)[C@H](O)[C@@H]3O)[C@@H]2O)C(=O)N[C@@H](Cc2ccc(O)c([123I])c2)C(=O)N[C@H](Cc2c[nH]c3ccccc23)C(=O)N[C@@H](CCCCN)C(=O)N[C@@H]([C@@H](C)O)C(=O)N1)C(=O)O | – | – | – | – | – | – | EC50 [1]: 1.81 nM
C[C@@H](O)[C@H](CO)NC(=O)[C@@H]1CSSC[C@H](NC(=O)[C@H](Cc2ccccc2)NC[C@]2(O)OC[C@H](O)[C@@H](O)[C@@H]2O)C(=O)N[C@@H](Cc2ccc(O)c(I)c2)C(=O)N[C@H](Cc2c[nH]c3ccccc23)C(=O)N[C@@H](CCCCN)C(=O)N[C@@H]([C@@H](C)O)C(=O)N1 | – | – | – | – | – | 8.7 | –
C[C@@H](O)[C@H](CO)NC(=O)[C@@H]1CSSC[C@H](NC(=O)[C@H](Cc2ccccc2)NC[C@]2(O)OC[C@H](O)[C@@H](O[C@@H]3O[C@@H](CO)[C@@H](O)[C@H](O)[C@@H]3O)[C@@H]2O)C(=O)N[C@@H](Cc2ccc(O)c(I)c2)C(=O)N[C@H](Cc2c[nH]c3ccccc23)C(=O)N[C@@H](CCCCN)C(=O)N[C@@H]([C@@H](C)O)C(=O)N1 | – | – | – | – | – | 5.2 | –
C[C@@H](O)[C@H](NC(=O)[C@@H]1CSSC[C@H](NC(=O)[C@@H](Cc2ccccc2)NC(=O)CN2CCN(CC(=O)O)CCN(CC(=O)O)CCN(CC(=O)O)CC2)C(=O)N[C@@H](Cc2ccc(O)cc2)C(=O)N[C@H](Cc2c[nH]c3ccccc23)C(=O)N[C@@H](CCCCN)C(=O)N[C@@H]([C@@H](C)O)C(=O)N1)C(=O)O | – | – | – | – | – | – | IC50 [4]: > 10000 nM; IC50 [5]: > 1000 nM
C[C@@H](O)[C@H](NC(=O)[C@@H]1CSSC[C@H](NC(=O)[C@@H](Cc2ccccc2)NC[C@@]2(O)OC[C@@H](O)[C@@H](O)[C@@H]2O)C(=O)N[C@@H](Cc2ccc(O)c(I)c2)C(=O)N[C@H](Cc2c[nH]c3ccccc23)C(=O)N[C@@H](CCCCN)C(=O)N[C@@H]([C@@H](C)O)C(=O)N1)C(=O)O | 2 | 521 | > 1000 | > 1000 | 1030 | – | –
EDOTREOTIDE YTTRIUM | – | – | > 10000 | – | > 10000 | – | –
C[C@@H](O)[C@H](NC(=O)[C@@H]1CSSC[C@H](NC(=O)[C@@H](Cc2ccccc2)NC[C@]2(O)OC[C@H](O)[C@@H](O[C@@H]3O[C@@H](CO)[C@@H](O[C@@H]4O[C@@H](CO)[C@@H](O)[C@H](O)[C@@H]4O)[C@H](O)[C@@H]3O)[C@@H]2O)C(=O)N[C@@H](Cc2ccc(O)c(I)c2)C(=O)N[C@H](Cc2c[nH]c3ccccc23)C(=O)N[C@@H](CCCCN)C(=O)N[C@@H]([C@@H](C)O)C(=O)N1)C(=O)O | 0.95 | 327 | > 10000 | 823 | 823 | – | –
C[C@@H](O)[C@H](NC(=O)[C@@H]1CSSC[C@H](NC(=O)[C@H](N)Cc2ccccc2)C(=O)N[C@@H](Cc2ccc(O)c(I)c2)C(=O)N[C@H](Cc2c[nH]c3ccccc23)C(=O)N[C@@H](CCCCN)C(=O)N[C@@H]([C@@H](C)O)C(=O)N1)C(=O)O | – | – | – | – | – | 21.2 | –
C[C@@H](O)[C@H](CO)NC(=O)[C@@H]1CSSC[C@H](NC(=O)[C@H](Cc2ccccc2)NC[C@]2(O)OC[C@H](O)[C@@H](O[C@@H]3O[C@@H](CO)[C@@H](O[C@@H]4O[C@@H](CO)[C@@H](O)[C@H](O)[C@@H]4O)[C@H](O)[C@@H]3O)[C@@H]2O)C(=O)N[C@@H](Cc2ccc(O)c(I)c2)C(=O)N[C@H](Cc2c[nH]c3ccccc23)C(=O)N[C@@H](CCCCN)C(=O)N[C@@H]([C@@H](C)O)C(=O)N1 | – | – | – | – | – | 4.9 | –
C[C@@H](O)[C@H](CO)NC(=O)[C@@H]1CSSC[C@H](NC(=O)[C@@H](Cc2ccccc2)NC[C@]2(O)OC[C@H](O)[C@@H](O[C@@H]3O[C@@H](CO)[C@@H](O[C@@H]4O[C@@H](CO)[C@@H](O)[C@H](O)[C@@H]4O)[C@H](O)[C@@H]3O)[C@@H]2O)C(=O)N[C@@H](Cc2ccc(O)c(I)c2)C(=O)N[C@H](Cc2c[nH]c3ccccc23)C(=O)N[C@@H](CCCCN)C(=O)N[C@@H]([C@@H](C)O)C(=O)N1 | 1.1 | 110 | > 10000 | 210 | > 1000 | – | –
C[C@@H](O)[C@H](NC(=O)[C@@H]1CSSC[C@H](NC(=O)[C@@H](Cc2ccccc2)NC(=O)CCS[C@@H]2O[C@@H](CO)[C@@H](O)[C@H](O)[C@@H]2O)C(=O)N[C@@H](Cc2ccc(O)c(I)c2)C(=O)N[C@H](Cc2c[nH]c3ccccc23)C(=O)N[C@@H](CCCCN)C(=O)N[C@@H]([C@@H](C)O)C(=O)N1)C(=O)O | – | 310 | > 1000 | 398 | 356 | – | –
C[C@@H](O)[C@H](CO)NC(=O)[C@@H]1CSSC[C@H](NC(=O)[C@@H](Cc2ccccc2)NC[C@]2(O)OC[C@H](O)[C@@H](O[C@@H]3O[C@@H](CO)[C@@H](O)[C@H](O)[C@@H]3O)[C@@H]2O)C(=O)N[C@@H](Cc2ccc(O)c(I)c2)C(=O)N[C@H](Cc2c[nH]c3ccccc23)C(=O)N[C@@H](CCCCN)C(=O)N[C@@H]([C@@H](C)O)C(=O)N1 | 1.2 | 75 | > 10000 | 243 | > 1000 | – | –
C[C@@H](O)[C@H](NC(=O)[C@@H]1CSSC[C@H](NC(=O)[C@@H](Cc2ccccc2)NC(=O)CCS[C@@H]2O[C@@H](CO)[C@H](O)[C@H](O)[C@@H]2O)C(=O)N[C@@H](Cc2ccc(O)c(I)c2)C(=O)N[C@H](Cc2c[nH]c3ccccc23)C(=O)N[C@@H](CCCCN)C(=O)N[C@@H]([C@@H](C)O)C(=O)N1)C(=O)O | – | 413 | > 1000 | 491 | 482 | – | –
C[C@@H](O)[C@H](NC(=O)[C@@H]1CSSC[C@H](NC(=O)[C@@H](Cc2ccccc2)NC[C@H]2O[C@H](O)[C@H](O)[C@@H](O)[C@@H]2O)C(=O)N[C@@H](Cc2ccc(O)c(I)c2)C(=O)N[C@H](Cc2c[nH]c3ccccc23)C(=O)N[C@@H](CCCCN)C(=O)N[C@@H]([C@@H](C)O)C(=O)N1)C(=O)O | – | – | – | – | – | 20.5 | –
GALLIUM OXODOTREOTIDE | 0.2 | 377 | > 10000 | > 1000 | 300 | – | –
C[C@@H](O)[C@H](CO)NC(=O)[C@@H]1CSSC[C@H](NC(=O)[C@@H](N)Cc2ccccc2)C(=O)N[C@@H](Cc2ccc(O)c(I)c2)C(=O)N[C@H](Cc2c[nH]c3ccccc23)C(=O)N[C@@H](CCCCN)C(=O)N[C@@H]([C@@H](C)O)C(=O)N1 | – | – | – | – | – | – | ID/g ([7]; tested as the 125I-labelled form): 5.5%
C[C@@H](O)[C@H](NC(=O)[C@@H]1CSSC[C@H](NC(=O)[C@H](Cc2ccccc2)NC[C@]2(O)OC[C@H](O)[C@@H](O[C@@H]3O[C@@H](CO)[C@@H](O)[C@H](O)[C@@H]3O)[C@@H]2O)C(=O)N[C@@H](Cc2ccc(O)c(I)c2)C(=O)N[C@H](Cc2c[nH]c3ccccc23)C(=O)N[C@@H](CCCCN)C(=O)N[C@@H]([C@@H](C)O)C(=O)N1)C(=O)O | – | – | – | – | – | 11.2 | –
C[C@@H](O)[C@@H]1NC(=O)[C@H](CCCCN)NC(=O)[C@@H](Cc2c[nH]c3ccccc23)NC(=O)[C@H](Cc2ccc(O)c(I)c2)NC(=O)[C@@H](NC(=O)[C@@H](Cc2ccccc2)NC[C@]2(O)OC[C@H](O)[C@@H](O)[C@@H]2O)CSSC[C@@H](C(=O)N[C@H](CO)[C@@H](C)O)NC1=O | 2.2 | 64 | > 1000 | 357 | 837 | – | –
C[C@@H](O)[C@H](NC(=O)[C@@H]1CSSC[C@H](NC(=O)[C@H](Cc2ccccc2)NC[C@]2(O)OC[C@H](O)[C@@H](O[C@@H]3O[C@@H](CO)[C@@H](O[C@@H]4O[C@@H](CO)[C@@H](O)[C@H](O)[C@@H]4O)[C@H](O)[C@@H]3O)[C@@H]2O)C(=O)N[C@@H](Cc2ccc(O)c(I)c2)C(=O)N[C@H](Cc2c[nH]c3ccccc23)C(=O)N[C@@H](CCCCN)C(=O)N[C@@H]([C@@H](C)O)C(=O)N1)C(=O)O | – | – | – | – | – | 25.1 | –
